Measurements: BindingDB's records for doi:10.1016/j.bmc.2011.02.028 (Kinki University, 2011)
Where a name gives a salt, the structure may show the parent alone.

experiment: Inhibition of rat small intestinal maltase after 30 mins
How it was run: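 Enzyme source was rat small-intestinal brush-border membrane vesicles suspended in 0.1 M maleate buffer, pH 6.0. Substrate solutions were maltose 74 mM (maltase), sucrose 74 mM (sucrase) and isomaltose 7.4 mM (isomaltase). Glucose was measured by glucose oxidase. IC50 was read graphically from % inhibition versus log concentration.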

| IC50 | SMILES |
| --- | --- |
| > 100 µM | O=S(=O)([O-])O[C@@H]([C@H](O)[C@@H](O)CO)[C@H](O)C[S@@+]1C[C@@H](O)[C@H](O)[C@H]1CO [ponkoranol] |
| 57 µM | O=S(=O)([O-])O[C@H]([C@@H](O)[C@@H](O)[C@@H](O)CO)[C@H](O)C[S+]1C[C@@H](O)[C@H](O)[C@H]1CO (stereo partly drawn) [1,4-dideoxy-1,4-{(S)-[(2S,3R,4S,5S,6S)-2,4,5,6,7-pentahydroxy-3-(sulfooxy)heptyl]episulfoniumylidene}-D-arabinitol inner salt] |
| 3.2 µM | O=S(=O)([O-])OC[C@H](O)C[S@@+]1C[C@@H](O)[C@H](O)[C@H]1CO [Salaprinol] |
| > 236 µM | O=S(=O)([O-])O[C@H]([C@@H](O)[C@H](O)[C@H](O)CO)[C@H](O)C[S+]1C[C@@H](O)[C@H](O)[C@H]1CO (stereo partly drawn) [1,4-dideoxy-1,4-{(S)-[(2S,3R,4S,5R,6R)-2,4,5,6,7-pentahydroxy-3-(sulfooxy)heptyl]episulfoniumylidene}-D-arabinitol inner salt] |
| > 236 µM | O=S(=O)([O-])O[C@H]([C@@H](O)[C@@H](O)[C@H](O)CO)[C@H](O)C[S+]1C[C@@H](O)[C@H](O)[C@H]1CO (stereo partly drawn) [1,4-dideoxy-1,4-{(S)-[(2S,3R,4S,5S,6R)-2,4,5,6,7-pentahydroxy-3-(sulfooxy)heptyl]-episulfoniumylidene}-D-arabinitol inner salt] |
| > 236 µM | O=S(=O)([O-])O[C@H]([C@@H](O)[C@H](O)[C@@H](O)CO)[C@H](O)C[S+]1C[C@@H](O)[C@H](O)[C@H]1CO (stereo partly drawn) [1,4-dideoxy-1,4-{(S)-[(2S,3R,4S,5R,6S)-2,4,5,6,7-pentahydroxy-3-(sulfooxy)heptyl]episulfoniumylidene}-D-arabinitol inner salt] |
